This is an account of results in ChEMBL document CHEMBL2385015, “Alkaloids and polyketides from Penicillium citrinum, an endophyte isolated from the Moroccan plant Ceratonia siliqua” (J Nat Prod, 2013).

In general, IC50 refers to the concentration that inhibits the measured activity by half. Lower therefore signals greater potency in that assay.

One test has as its system Escherichia coli. The test is described as follows: Antibacterial activity against Escherichia coli ATCC 25922 at 64 ug/mL by broth microdilution method. The test is classed as functional, organism-based.
The next test deals with Streptococcus pneumoniae. The test is described as follows: Antibacterial activity against Streptococcus pneumoniae ATCC 49619 at 64 ug/mL by broth microdilution method. Type of test: functional, organism-based.
Another test has as its system Staphylococcus aureus. The test is described as follows: Antibacterial activity against Staphylococcus aureus ATCC 29213 at 64 ug/mL by broth microdilution method. The test is classed as functional, organism-based.
A further test deals with L5178Y. Nature of the test: Cytotoxicity against mouse L5178Y cells by MTT assay. Type of test: functional, cell-based. The procedure, abridged:
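Growth of L5178Y mouse lymphoma cells measured by MTT (microculture tetrazolium) assay relative to untreated controls. Medium with 0.1% EGMME–DMSO served as negative control and the depsipeptide kahalalide F as positive control.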
(Formazan colour is commonly taken as a measure of viable cells.)

Active and inactive are the calls of the source. The rule behind the calls is not given here.

For the molecule `COc1cc(O)c(C)c2c1[C@@H](c1ccc3n1C(=O)c1c-3[nH]c3ccccc3c1=O)O[C@@H](C)C2` [CITRIQUINOCHROMAN], the outcome in the test with Escherichia coli, in the test with Streptococcus pneumoniae and in the test on Staphylococcus aureus was inactive. Also, in the test on L5178Y, half-maximal inhibition (IC50) required 6.1 µM.
As to `CC1=C[C@H](O)[C@H]2C[C@@H](CO)C[C@@H](C)[C@@H]2[C@H]1/C=C/C=C/C(=O)O`, the result with Escherichia coli, with Streptococcus pneumoniae and with Staphylococcus aureus was inactive. Further, the half-inhibitory concentration (IC50) with L5178Y is over 10 µM.
As to `C[C@@H]1C[C@@](C)(O)Cc2ccc(CO)c(/C=C/C=C/C(=O)O)c21`, the outcome with Escherichia coli, in the test on Streptococcus pneumoniae and with Staphylococcus aureus was inactive. The molecule also gave an IC50 in the test with L5178Y of over 10 µM.
For `O=C1c2c([nH]c3ccccc3c2=O)C2CCCN12` (centres undefined), the outcome with Escherichia coli, in the test with Streptococcus pneumoniae and in the test on Staphylococcus aureus was inactive. The IC50 with L5178Y was over 10 µM.
In the case of `COc1cc(O)c(C)c2cc(C)ncc12`, the result with Escherichia coli, with Streptococcus pneumoniae and in the test on Staphylococcus aureus was inactive. This molecule had a half-maximal inhibitory concentration (IC50) in the test on L5178Y of over 10 µM.
Take `CC(=O)c1c(CC(=O)O)cc(O)c(C)c1O`: the outcome in the test on Escherichia coli, in the test with Streptococcus pneumoniae and in the test on Staphylococcus aureus was inactive. This molecule also returned an IC50 in the test on L5178Y of over 10 µM.
